Laboratory results reported in PMC6800637 (Cell chemical biology, 2019).
Like-named read-outs stand apart in the source and are kept apart here.

Legend:
[1] = test system: NRF2; experiment: ARE-luciferase NRF2 activation assay; assay type: cell-based; conditions: for Max. induction (fold): ARE-luciferase relative to vehicle control, MDA-MB-231
[2] = test system: MDA-MB-231 cells
[3] = test system: NRF2; experiment: Immunoblot of NRF2 and downstream genes; assay type: cell-based; conditions: for protein level of NRF2 and downstream target genes AKR1C1, NQO-1, HO-1, GCLM: MDA-MB-231, indicated doses, 16 hours
Procedure, shortened: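 MDA-MB-231 cells were seeded at 6×10^5 per 35 mm dish and treated 24 h later with test compound. Treatment was either a dose series for 16 h, or 2.33 or 71.5 µM (per compound) for a time course up to 48 h. Lysates were made in Laemmli buffer, boiled 5 min and run on SDS-PAGE, then immunoblotted for NRF2, AKR1C1, NQO1, HO-1 and GCLM. Done in triplicate.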

[4] = test system: NRF2; experiment: Real-time qRT-PCR of NRF2 and downstream genes; assay type: cell-based; conditions: MDA-MB-231, 16 hours
Procedure, shortened: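 MDA-MB-231 cells (6×10^5 per 35 mm dish) were treated 24 h after seeding with test compound for 16 h. Total RNA was TRIzol-extracted, and 1 µg was reverse-transcribed with M-MLV RT. SYBR Green qPCR: 95 °C 4 min, then 45 cycles of 95 °C 10 s and 60 °C 30 s. Values are normalised to GAPDH with untreated set to 1. Three runs in duplicate, mean ± SD, Student t-test.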

[5] = test system: KEAP1; experiment: NRF2 immunoblot in KEAP1-WT and KEAP1-/- cells; assay type: cell-based; conditions: for level of NRF2 in KEAP1-/- cells: KEAP1-/- MDA-MB-231, four hours; for level of NRF2 in WT cells: KEAP1-WT MDA-MB-231, four hours
[6] = test system: NRF2; experiment: NRF2 ubiquitination assay; assay type: cell-based; conditions: MDA-MB-231 transfected with NRF2 and HA-Ubiquitin, 3 2.33 µM, 5 71.5 µM, 4 hours
[7] = test system: NRF2; experiment: NRF2 protein half-life; assay type: cell-based
[8] = test system: KEAP1-WT; experiment: Dual luciferase reporter assay and immunoblot, KEAP1-WT re-expressed; assay type: cell-based; conditions: KEAP1-/- MDA-MB-231 + KEAP1-WT, at EC50, 16 hours
Procedure, shortened: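 KEAP1−/− MDA-MB-231 cells (CRISPR-Cas9) were co-transfected with a KEAP1-WT expression vector plus NQO1-ARE firefly and TK-Renilla luciferase reporters. After 24 h, cells were treated with test compound for 16 h; controls were SFN (2 µM) and NaAsO2 (1 µM). Firefly activity is reported relative to Renilla (dual-luciferase), with an NRF2/KEAP1 immunoblot normalised to GAPDH. Mean ± SD of three independent experiments.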

[9] = test system: KEAP1-C151S; experiment: Dual luciferase reporter assay and immunoblot, KEAP1-C151S re-expressed; assay type: cell-based; conditions: for KEAP1-Cys151 dependence of NRF2 activation: KEAP1-WT versus KEAP1-C151S, dual luciferase and immunoblot; for firefly luciferase induction in the presence of KEAP1-C151S: KEAP1-/- MDA-MB-231 + KEAP1-C151S, 5 at EC50, As 1 µM, 16 hours
[10] = induction of ARE-luciferase, MDA-MB-231, 16 hours
[11] = MDA-MB-231 ARE-luciferase cell line, 48 h, MTT
[12] = MDA-MB-231, 71.5 µM, cycloheximide

With “1-O-Acetyl-15α-hydroxy-15-deoxy-methylgeopyxin A [Compound 14]” the “Max. induction (fold)” value [1] was 4.2 fold, the EC50 [1, 10] was 54.5 ± 5.1 µM and the “LD50 [48 h]” value [2] was 123.63 ± 3.89 µM.

With “15α-Hydroxy-15-deoxy-methylgeopyxin A [Compound 13]” the “Max. induction (fold)” value [1] was 1.9 fold, the EC50 [1, 10] was 73.1 ± 0.87 µM and the “LD50 [48 h]” value [2] was >128 µM.

With 16,17-dihydrogeopyxin A [Compound 16] the “Max. induction (fold)” value [1] was 1.6 fold, the EC50 [1, 10] was 70.4 ± 5.12 µM and the “LD50 [48 h]” value [2] was >128 µM.

For “16,17-epoxymethylgeopyxin A [Compound 15]”, the “Max. induction (fold)” value [1] was 3.5 fold, the EC50 [1, 10] was 26.8 ± 4.08 µM and the “LD50 [48 h]” value [2] was 115.11 ± 3.57 µM.

With `C=C1C(=O)[C@]23C[C@H]1CC[C@H]2[C@]1(C)[C@@H](O)CC[C@@](C)(C(=O)O)[C@H]1C[C@@H]3O` [Compound 1, geopyxin A] the “Max. induction (fold)” value [1] was 2.1 fold, the EC50 ([1]; Homo sapiens, MDA-MB-231, 16 h) was 4.44 ± 0.41 µM and the “LD50 [48 h]” value [2, 11] was 60.36 ± 1.18 µM.

With `C=C1C(=O)[C@]23C[C@H]1CC[C@H]2[C@]1(C)C(=O)CC[C@@](C)(C(=O)O)[C@H]1C[C@@H]3O` [Compound 3, geopyxin C] the “Max. induction (fold)” value [1] was 2.1 fold, the EC50 [1, 10] was 2.33 ± 0.35 µM and the “time of peak NRF2 protein level” value ([3]; MDA-MB-231, 2.33 µM 3) was 4 h. The “protein level of NRF2 and downstream target genes AKR1C1, NQO-1, HO-1, GCLM” value [3] was “dose dependent increases”, the “mRNA level of NRF2” value [4] was “remained unchanged” and the “mRNA levels of the downstream genes” value [4] was “increased in a dose dependent manner”. The “level of NRF2 in KEAP1-/- cells” value [5] was “failed to further activate”, the “level of NRF2 in WT cells” value [5] was “dose-dependent activation” and the “ubiquitylation of NRF2” value [6] was “largely fails to be ubiquitylated”. The “half-life of NRF2” value ([7]; MDA-MB-231, at EC50, cycloheximide, in words) was “increased the half-life”, the “firefly luciferase induction in the presence of KEAP1-WT” value [8] was “induced” and the “KEAP1-Cys151 dependence of NRF2 activation” value [9] was “Cys151 dependent”. For the same compound, the “LD50 [48 h]” value [2, 11] was 51.29 ± 1.23 µM.

In the case of `C[C@]12[C@@H]3CC[C@@H]4C[C@]3(C(=O)[C@@H]4CO)[C@@H](O)C[C@@H]1[C@](C)(C(=O)O)CC[C@@H]2O` [Compound 5, geopyxin F], the “Max. induction (fold)” value [1] is reported as 3.0 fold, the EC50 [1, 10] is reported as 71.5 ± 5.8 µM and the “time course of NRF2 protein level” value ([3]; MDA-MB-231, 71.5 µM 5) is reported as “continues to steadily rise all the way up to 48 hours”. For the same compound, the “protein level of NRF2 and downstream target genes AKR1C1, NQO-1, HO-1, GCLM” value [3] was “dose dependent increases”, the “mRNA level of NRF2” value [4] was “remained unchanged” and the “mRNA levels of the downstream genes” value [4] was “increased in a dose dependent manner”. The “level of NRF2 in KEAP1-/- cells” value [5] was “failed to further activate”, the “level of NRF2 in WT cells” value [5] was “dose-dependent activation” and the “ubiquitylation of NRF2” value [6] was “largely fails to be ubiquitylated”. For the same compound, the “half-life of NRF2” value [7] was “increased the half-life”, the “increase of half-life of NRF2 relative to compound 3” value [7, 12] was “more than 2 times” and the “increase of half-life of NRF2 relative to untreated cells” value [7, 12] was “more than 3 times”. For the same compound, the “firefly luciferase induction in the presence of KEAP1-WT” value [8] was “induced”, the “firefly luciferase induction in the presence of KEAP1-C151S” value [9] was “induction” and the “KEAP1-Cys151 dependence of NRF2 activation” value [9] was “independent of KEAP1-Cys151”. The “LD50 [48 h]” value [2] was >128 µM and the cellular toxicity [2] was “no cellular toxicity”.

For `C=C1C(=O)[C@]23C[C@H]1CC[C@H]2[C@]1(C)[C@@H](O)CC[C@@](C)(C(=O)OC)[C@H]1C[C@@H]3O` [Compound 6, methylgeopyxin A], the “Max. induction (fold)” value [1] was 2.2 fold, the EC50 ([1]; Homo sapiens, MDA-MB-231, 16 h) was 2.32 ± 0.17 µM and the “LD50 [48 h]” value [2, 11] was 8.69 ± 0.93 µM.

For `O=[As][O-].[Na+]` [NaAsO2, Sodium (meta)arsenite, reference compound], the “firefly luciferase induction in the presence of KEAP1-C151S” value [9] was “induction”.

In the case of `C[S+]([O-])CCCCN=C=S` (centres unmarked) [SFN, sulforaphane, reference compound], the “Max. induction (fold)” value [1] is reported as 1.9 fold, the EC50 ([1]; Homo sapiens, MDA-MB-231, 16 h) is reported as 0.97 ± 0.18 µM and the “ubiquitylation of NRF2” value [6] is reported as “largely fails to be ubiquitylated”. The “LD50 [48 h]” value ([2]; human, 48 h) was 46.2 µM.

For `CC(C)(C)c1cc(O)ccc1O` [tBHQ, tert-butylhydroquinone, reference compound], the “Max. induction (fold)” value [1] was 2.2 fold, the EC50 ([1]; Homo sapiens, MDA-MB-231, 16 h) was 2.43 ± 0.34 µM and the “LD50 [48 h]” value [2, 11] was 85.1 µM.
